Hits are enriched below; roughly 4.9% of the tested compounds scored in any of these assays.
STAT3 inh: STAT3 signaling inhibition; U3A cells, IL-6 STAT3-luciferase reporter, luminescence; host cell line lacks STAT1; inhibition, % at 5.5 µM; 190,000 tested, 0.89% active; AID 862;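 active = inhibition above the mean inhibition across all screened compounds plus 3 SD, cut at about 44% in these data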
STAT1 blocker: reduces IFN-gamma driven STAT1 reporter signal. NIH 3T3 STAT1-luciferase reporter, luminescence. inhibition, % at 5.5 µM. 200,000 tested, 0.35% active. AID 920;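 active = inhibition above a set limit, the mean inhibition across all tested compounds plus 3 SD, cut at about 34% in these data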
STAT3 act: increases IL-6 driven STAT3 reporter signal; U3A cells, IL-6 STAT3-luciferase reporter, luminescence; 100% = signal with IL-6 EC80 alone; activation (% of control), % at 5.6 µM; 190,000 tested, 0.91% active; AID 871;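 active = activation above the screen-wide mean of compound activation plus 3 SD, cut at about 130% in these data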
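Test system: human U3A cells carrying STAT3-luciferase construct; control set: IL-6-only wells as 100% reference; timing: compound pre-incubation 1 h before IL-6, then 6 h stimulation at 37 °C; also added: IL-6 stimulus at 33 ng/mL final; evaluation: % activation versus median of IL-6-stimulated wells; detection: reporter luminescence signal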
NF-kB expr up: NF-kB expression increase, human neuronal cells. NF-kB reporter expression; active compounds read high. fold change at 12.5 µM. 190,000 tested, 1.6% active. AID 1239; in the data active = fold change above about 3.3
APP 5'UTR act: APP 5'UTR luciferase reporter activation; 190,000 tested, 1% active; AID 1276; SH-SY5Y APP 5'UTR luciferase reporter, luminescence; zero percent = DMSO vehicle wells; activation, % at 2 µM;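 active = activation above a set limit, based on mean plus 3 SD of controls, cut at about 140% in these data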
STAT1 activator: STAT1 signaling activation; 200,000 tested, 2.6% active; activation (% of control), % at 5.5 µM; NIH 3T3 STAT1-luciferase reporter, IFN-gamma, luminescence; 100% = IFN-gamma alone, no compound;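 active = activation above the screen-wide mean activation plus 3 SD, cut at about 130% in these data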
Each line names hits and unclear results; the compound was inactive in the other large screens.

Nc1ccc(Sc2cnn(-c3ccccc3)c(=O)c2Cl)cc1	none
Cc1ccccc1-n1c(SC(C)C(=O)N2CCN(C)CC2)nc2ccccc2c1=O (configuration not stated)	none
COc1cnn(-c2ccc(C)cc2)c(=O)c1Cl	STAT1 activator 141.2
Cc1ccsc1/C=C1\CCC(C2CCCC2)C1=O (configuration not stated)	NF-kB expr up 5.9, APP 5'UTR act 202, STAT1 activator 140
CC(C)Cn1c(/C=C/c2ccccc2)nc2ccccc21	STAT1 activator 136
O=C(Nc1nncs1)C1COc2ccccc2O1 (configuration not stated)	none
COc1ccc2oc(C(=O)C3CC3)c(N)c2c1	STAT1 activator 140
O=C(/C=C/c1cn(CC(O)CN2CCCCCC2)c2ccccc12)c1cccs1 (configuration not stated)	none
O=C(NCc1cccnc1)c1ccc(Cl)c(S(=O)(=O)Nc2ccccc2C(=O)NCc2cccnc2)c1	none
O=c1c2c(-c3cccs3)csc2ncn1-n1cccc1	STAT3 act 136
COC(=O)c1cccc(NC(=S)N2CCN(c3ccccc3F)CC2)c1	none
Brc1ccc(-c2noc(COc3ccc4c(c3)CCC4)n2)o1	none
O=C(NCCSc1ccccc1)c1ccccc1	NF-kB expr up 4.7, APP 5'UTR act 171, STAT1 activator 142
COCCNC(=O)c1noc2c1CCc1cc(OC)ccc1-2	none
O=C(Nc1ccc2oc(-c3ccc(Cl)c(Cl)c3)nc2c1)c1ncn[nH]1	none
O=C(NCCCn1ccnc1)c1ccc(S(=O)(=O)N2CCOCC2)cc1	NF-kB expr up 3.97
O=C1CC(c2ccccc2)Sc2nc3ccccc3n21 (configuration not stated)	APP 5'UTR act 168, STAT1 activator 132
COc1ccc(C(=O)Nc2ccc(Cl)cn2)cc1Cl	STAT1 activator 140
O=C(Oc1cccc(Oc2ccccc2)c1)N1CCOCC1	none
Cc1ccc(C(=O)Nc2cnc3ccccc3c2)cc1	STAT3 inh 110.1, STAT1 blocker 91.0
COc1ccc(-c2cc3nc4n(c(=O)c3s2)CCC4)cc1	STAT3 inh 92.5, STAT1 blocker 65.1, APP 5'UTR act 159.5
CCOC(=O)c1ccc(N=c2scc(C)n2CC)cc1	NF-kB expr up 4.3
Cc1ccc(C(=O)Nc2ccc(F)cc2)o1	none
Cc1ccc(NC(=O)N2CCCC2)cc1Cl	none
CC(C(=O)Nc1ccc(S(=O)(=O)N2CCOCC2)cc1)N1C(=O)C2CC=CCC2C1=O (configuration not stated)	none
CC(C)N(CC(=O)Nc1ccc(Cl)cc1C(F)(F)F)C(=O)CCl	STAT3 inh 64.8, STAT1 blocker 45.6
CCOc1ccc(/C=C/C2=NNC(=O)CC2)cc1	STAT1 activator 128.7
COC(=O)c1ccc(C)c(NS(=O)(=O)c2ccc(OC)cc2)c1	NF-kB expr up 4
N#Cc1nc(-c2ccc(OCc3ccccc3)cc2)oc1NCc1ccco1	none
O=C(c1ccc(-c2nc3ccccc3s2)s1)N1CCOCC1	STAT3 inh 98, STAT1 blocker 77
O=C(Nc1ccc(NC(=O)c2ccccn2)cc1)C(=O)Nc1ccc2c(c1)OCCO2	none
CC(=O)N1CCc2cc(NC(=O)c3ccc(C)cc3)ccc21	NF-kB expr up 3.65, STAT1 activator 131.0
Cc1ccc(C(=O)/C=C/c2cn(CN3CCN(C)CC3)c3ccccc23)cc1	NF-kB expr up 7.3
Cc1ccc(NC(=O)Nc2cccs2)cc1	none
CCN(CC)c1ccc2cc(C(N)=O)c(=N)oc2c1	none
COc1cc(C(=O)NCc2ccc(-c3nc4ccccc4s3)cc2)cc(OC)c1OC	STAT1 activator 141
O=C(Nc1ccc(S(=O)(=O)Nc2ncccn2)cc1)c1cccnc1	STAT1 activator 134
COc1ccc(Nc2nc(C(F)(F)F)nc(C)c2C#N)cc1	none
Cc1ccc(NC(=O)c2ccco2)cc1C	STAT1 activator 132
O=C(NCc1ccncc1)Nc1ccccc1F	none
c1ccc(NC2=Nc3ccccc3CS2)cc1	NF-kB expr up 3.6, STAT1 activator 138
COc1ccc(OC)c(Cc2nnc(CCC(=O)N3CCCCC3)o2)c1	STAT1 activator 131.8
Cc1cc(-c2ccn[nH]2)c(C)s1	none
CC(C)(C)n1ncc2c(=O)n(CC(=O)c3ccccc3)cnc21	STAT1 activator 150.4
Cc1ccnc(N=Cc2nc(-c3ccccc3Br)oc2O)c1	STAT1 activator 142.3
COc1ccc2c(c1)CCc1c(C(=O)NCCN3CCOCC3)noc1-2	none
CCCc1cc(C(=O)Nc2cc(Br)ccc2O)no1	NF-kB expr up 5.49
O=C(Nc1ccc(Nc2ccccc2)cc1)c1ccco1	NF-kB expr up 4.15, STAT1 activator 134.0
CS(=O)(=O)Nc1ccc(C2=NN(S(C)(=O)=O)C(c3ccc4nccnc4c3)C2)cc1 (configuration not stated)	none
c1ccc(-c2noc(-c3cccc4ccccc34)n2)nc1	none
CCCc1nc2sc3ccccc3c(=O)c2c(=O)n1Cc1ccco1	STAT3 act 147
CC(=O)c1c(C)[nH]c(C(=O)Nc2nc(-c3ccc(Cl)cc3)cs2)c1C	none
O=C(Cc1ccc(-n2c(=O)c3sccc3n(CC(=O)Nc3ccccc3F)c2=O)cc1)NCc1ccco1	none
NC(=O)C1(N2CCCCC2)CCN(c2ccc3nnc(-c4ccccc4)n3n2)CC1	none
O=C(NCc1ccccn1)Nc1cccc(Cl)c1	NF-kB expr up 3.72, STAT1 activator 133.3
CCc1ccc(-c2cc(C(=O)N/N=C/c3c[nH]c4ccccc34)[nH]n2)cc1	APP 5'UTR act 208
CCCCNC(=O)c1cc(-c2ccc(F)cc2)on1	NF-kB expr up 11.5, STAT1 activator 135.6
CC(C)Cn1c(N)c(C(=O)COC(=O)c2ccc([N+](=O)[O-])o2)c(=O)n(C)c1=O	none
Cc1cccc(C(=O)NC(=S)NNC(=O)c2cccs2)c1	none
CC(Cc1cccs1)NC(=O)Nc1ccc([N+](=O)[O-])cc1 (configuration not stated)	none
NNc1nc(-c2ccccc2)nc2sc3c(c12)CCCC3	STAT3 act 139, APP 5'UTR act 171, STAT1 activator 140
c1cncc(-c2nc(-c3ccc4c(c3)OCO4)cs2)c1	STAT1 activator 143.2
COc1ccccc1-c1ccc(SCc2ccccc2)nn1	none
COc1ccc(OC)c(NC(=O)CSc2nnc(C3CCCCC3)o2)c1	none
CS(=O)(=O)c1nc(-c2ccc(Br)cc2)cc(-c2ccccc2)c1C#N	none
COc1cccc(CNS(=O)(=O)/C=C/c2ccc3c(c2)OCO3)c1	none (no result: APP 5'UTR act)
COC(=O)/C=c1/sc2n(c1=O)CCN=2	none
O=C(CCc1ccc(S(=O)(=O)N2CCOCC2)cc1)N1CCc2ccccc2C1	none
